Holding throughout (type): cell-based
The nature of data set [1]: MTT cytotoxic assay, HeLa. The following applies: human, HeLa cells. The essentials:
(§1)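 Cells grown in RPMI-1640 with 10% fetal bovine serum, 5% CO2, 37 °C. Seeded at 5 × 10^4 cells per mL, 24 h to form a monolayer, then medium replaced with fresh medium plus test compound at 50, 25, 12.5, 6.25, 3.125, 1.5625 μg mL−1. After 3 days, MTT 4 h, formazan in DMSO, OD 570 nm. Inhibition rate from OD versus control, IC50 calculated; three individual experiments, mean ± SD; adriamycin positive control.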

The nature of data set [2]: MTT cytotoxic assay, A549. The note with it: human, A549 cells. In outline:
as §1

Data set [3] is described as follows: MTT cytotoxic assay, HepG2. The note with it: human, HepG2 cells. The essentials:
as §1
On the technique in general: Tetrazolium dyes change colour on reduction, which living cells bring about.

For `COc1cccc2c1C(=O)c1c(O)c3c(c(O)c1C2=O)C[C@@](O)(C(=O)CO)C[C@@H]3O[C@H]1C[C@H](N)[C@H](O)[C@H](C)O1` [Adriamycin, adriamycin], the IC50 at 3 days stood at 480 ± 70 nM in data set [1], 680 ± 60 nM in data set [2] and 1250 ± 40 nM in data set [3].

The IC50 is the midpoint of a concentration-inhibition curve. A lower IC50 goes with greater potency.

The values are drawn from paper PMC9091492 (RSC Advances, 2018).
